Test results from ChEMBL document CHEMBL1221399, “Antitumor Agents. 282. 2'-(R)-O-acetylglaucarubinone, a quassinoid from Odyendyea gabonensis as a potential anti-breast and anti-ovarian cancer agent” (J Nat Prod, 2010).
≈ marks a conversion by molar mass, not a printed value. Calls of active or inactive are those of the source.

Tests used:
DU-145 = assay: Cytotoxicity against human DU145 cells; type: functional; details: read-out: ED50 (the source's name)
Outline: (§1)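 Human tumour cell lines DU145, A549, KB and multidrug-resistant KB-VIN were exposed to the quassinoids, with paclitaxel as reference. ED50 was the mean concentration giving 50% effect under the defined assay condition, reported in µM.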

KB = assay: Cytotoxicity against human KB cells; type: functional; details: read-out: ED50 (the source's name); outline: as §1
[1] = Cytotoxicity against human KBVIN cells; type: functional; details: read-out: ED50 (the source's name); outline: as §1
A549 = assay: Cytotoxicity against human A549 cells; type: functional; details: read-out: ED50 (the source's name); outline: as §1
[2] = Growth inhibition of human KBVIN cells at 10 ug/ml; type: functional; details: read-out: GI
[3] = Cytotoxicity against human MSPC1 cells; type: functional, cell-based
[4] = Cytotoxicity against human 2774-C10 cells; type: functional, cell-based
[5] = Cytotoxicity against human HeyA8 cells; type: functional, cell-based; details: HEY A8
BT-474 = assay: Cytotoxicity against human BT474 cells; type: functional, cell-based
SK-BR-3 = assay: Cytotoxicity against human SK-BR-3 cells; type: functional, cell-based
MCF7 [6] = assay: Cytotoxicity against human MCF7 cells; type: functional, cell-based
MCF7 [7] = assay: Cytotoxicity against human MCF7 cells overexpressing HER2; type: functional, cell-based
[8] = Cytotoxicity against human HOC7 cells; type: functional, cell-based
MDA-MB-468 = assay: Cytotoxicity against human MDA-MB-468 cells; type: functional, cell-based
MDA-MB-231 = assay: Cytotoxicity against human MDA-MB-231 cells; type: functional, cell-based
Mus musculus [9] = assay: Reduction of mammary gland ductal branching in […]/p53-deficient C57BL/6/129/Sv mouse model at 0.1 mg/kg, ip daily for 5 days measured post last dose by immunohistochemistry; type: functional, organism-based; design: dose 0.1 mg/kg
Outline: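 Three-month-old Brca1/p53 conditional mutant mice (mixed C57BL/6 and 129/Sv background) dosed i.p. daily for 5 days, with vehicle controls. Fourth-pair mammary glands are whole-mounted, fixed in Carnoy's 3 h and stained overnight with carmine alum. Ductal branching points are scored against vehicle-treated mice, significance by two-tailed t-test.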

Mus musculus [10] = assay: Reduction of mammary gland ductal branching in […]/p53-deficient C57BL/6/129/Sv mouse model at 0.1 mg/kg, ip daily for 7 days measured post last dose by immunohistochemistry; type: functional
Outline: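 Three-month-old Brca1/p53 conditional mutant mice (Cre, mixed C57BL/6 and 129/Sv background) given […] daily for 7 days. Dose is drawn from a 1 mg/mL DMSO stock, 10 µL mixed with 30 µL 40% PEG and 60 µL 0.9% NaCl at dosing. Controls get vehicle. Fourth-pair glands are whole-mounted, Carnoy-fixed 3 h and carmine alum-stained overnight. Branching points are counted relative to vehicle, two-tailed t-test.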

Compound `CC[C@](C)(O)C(=O)O[C@H]1C(=O)O[C@@H]2C[C@H]3C(C)=CC(=O)[C@@H](O)[C@]3(C)[C@H]3[C@@]4(O)OC[C@]32[C@@H]1[C@@H](C)[C@H]4O` [GLAUCARUBINONE] has an EC50 (DU-145) of 470 nM, an EC50 (KB) of 440 nM and an EC50 [1] of 1240 nM. For the same compound, the EC50 (A549) was 880 nM.
For `CC[C@](C)(OC(C)=O)C(=O)O[C@H]1C(=O)O[C@@H]2C[C@H]3C(C)=C[C@H](O)[C@@H](O)[C@]3(C)[C@H]3[C@@]4(O)OC[C@]32[C@@H]1[C@@H](C)[C@H]4O`, the EC50 (DU-145) was 830 nM, the EC50 (KB) was 670 nM and the EC50 (A549) was 3600 nM. The inhibition of growth at 10 µg/mL [2] was less than 50%.
`CC[C@](C)(OC(C)=O)C(=O)O[C@H]1C(=O)O[C@@H]2C[C@H]3C(C)=CC(=O)[C@@H](O)[C@]3(C)[C@H]3[C@@]4(O)OC[C@]32[C@@H]1[C@@H](C)[C@H]4O` [2'-ACETOXY-GLAUCARUBINONE] gave an IC50 [3] of less than 0.01 µg/mL, an IC50 [4] of less than 0.01 µg/mL and an IC50 [5] of less than 0.01 µg/mL. The EC50 (DU-145) was 40 nM, the IC50 (BT-474) was 28.4 µg/mL (≈ 52.9 µM) and the EC50 (KB) was 50 nM. For the same compound, the IC50 (SK-BR-3) was 0.014 µg/mL (≈ 0.0261 µM), the IC50 (MCF7 [6]) was 8.13 µg/mL (≈ 15.2 µM) and the IC50 (MCF7 [7]) was 0.013 µg/mL (≈ 0.0242 µM). The EC50 [1] was 420 nM, the IC50 [8] was less than 0.01 µg/mL and the IC50 (MDA-MB-468) was 0.016 µg/mL (≈ 0.0298 µM). It also gave an IC50 (MDA-MB-231) of 0.077 µg/mL (≈ 0.144 µM) and an EC50 (A549) of 60 nM.
With `CC(=O)O[C@H]1C(=O)[C@@]2(C)[C@H]([C@H](OC(=O)c3ccccc3)[C@]3(O)C[C@H](OC(=O)[C@H](O)[C@@H](NC(=O)c4ccccc4)c4ccccc4)C(C)=C1C3(C)C)[C@]1(OC(C)=O)CO[C@@H]1C[C@@H]2O` [PACLITAXEL] the EC50 (DU-145) was 3 nM, the EC50 (KB) was 7 nM and the EC50 [1] was greater than 1000 nM. For the same compound, the EC50 (A549) was 8 nM.
Work on `CC[C@@](C)(OC(C)=O)C(=O)O[C@H]1C(=O)O[C@@H]2C[C@H]3C(C)=CC(=O)[C@@H](O)[C@]3(C)[C@H]3[C@@]4(O)OC[C@]32[C@@H]1[C@@H](C)[C@H]4O` yielded an EC50 (DU-145) of 70 nM, an EC50 (KB) of 70 nM and an EC50 [1] of 440 nM. It also gave an EC50 (A549) of 70 nM.
Compound `CCC(C)C(=O)O[C@H]1C(=O)O[C@@H]2C[C@H]3C(C)=CC(=O)[C@@H](O)[C@]3(C)[C@H]3[C@]4(O)OC[C@]32[C@@H]1[C@@H](C)[C@H]4O` (stereo not given in full) [AILANTHINONE] has an EC50 (DU-145) of 90 nM, an EC50 (KB) of 180 nM and an EC50 [1] of 370 nM. For the same compound, the EC50 (A549) was 130 nM.
With `COC(=O)[C@@]12OC[C@]34[C@H]([C@@H](O)[C@@H]1O)[C@@]1(C)CC(=O)C(O)=C(C)[C@@H]1C[C@H]3OC(=O)[C@H](OC(=O)/C=C(\C)C(C)C)[C@@H]24` the inhibition (Mus musculus [9]) was “Active” and the inhibition (Mus musculus [10]) was “Active”.
In the case of `CCC(C)C(=O)O[C@H]1C(=O)O[C@@H]2C[C@H]3C(C)=C[C@H](O)[C@@H](O)[C@]3(C)[C@H]3[C@@]4(O)OC[C@]32[C@@H]1[C@@H](C)[C@H]4O` (stereo not given in full) [EXCELSIN], the EC50 (DU-145) is reported as 4700 nM, the EC50 (KB) is reported as 4300 nM and the EC50 (A549) is reported as 16000 nM. It also gave an inhibition of growth at 10 µg/mL [2] of less than 50%.
